Experimental data as given in ChEMBL document CHEMBL3044755, “5-Methyl-1,2,3-thiadiazoles synthesized via ugi reaction and their fungicidal and antiviral activities” (J Agric Food Chem, 2010).

Assays:
Alternaria solani = test: Fungicidal activity against Alternaria solani at 50 ug/ml by growth inhibition method; assay type: functional; details: read-out: GI
Method in brief: (§1)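 Mycelial growth inhibition on potato dextrose agar. The panel covered Alternaria solani, Botrytis cinerea, Cercospora arachidicola, C. beticola, Colletotrichum lagenarium, Fusarium oxysporum, Gibberella zeae, Puccinia triticina, Phytophthora infestans, Physalospora piricola, Pellicularia sasakii and Rhizoctonia solani.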

Tobacco mosaic virus [1] = test: In vitro antiviral activity against Tobacco mosaic virus (TMV) infected tobacco leaves at 500 ug/ml; assay type: functional
Mycosphaerella arachidis = test: Fungicidal activity against Mycosphaerella arachidis at 50 ug/ml by growth inhibition method; assay type: functional; details: read-out: GI; method in brief: as §1
Phytophthora infestans = test: Fungicidal activity against Phytophthora infestans at 50 ug/ml by growth inhibition method; assay type: functional; details: read-out: GI; method in brief: as §1
Thanatephorus cucumeris = test: Fungicidal activity against Thanatephorus cucumeris at 50 ug/ml by growth inhibition method; assay type: functional; details: read-out: GI; method in brief: as §1
Botrytis cinerea = test: Fungicidal activity against Botryotinia fuckeliana at 50 ug/ml by growth inhibition method; assay type: functional; details: read-out: GI; method in brief: as §1
[2] = tested on: Botryosphaeria berengeriana; test: Fungicidal activity against Botryosphaeria berengeriana at 50 ug/ml by growth inhibition method; assay type: functional; details: read-out: GI; method in brief: as §1
Cercospora beticola = test: Fungicidal activity against Cercospora beticola at 50 ug/ml by growth inhibition method; assay type: functional; details: read-out: GI; method in brief: as §1
Fusarium graminearum = test: Fungicidal activity against Fusarium graminearum at 50 ug/ml by growth inhibition method; assay type: functional; details: read-out: GI; method in brief: as §1
Colletotrichum lagenaria = test: Fungicidal activity against Colletotrichum lagenaria at 50 ug/ml by growth inhibition method; assay type: functional; details: read-out: GI; method in brief: as §1
Tobacco mosaic virus [3] = test: In vitro antiviral activity against Tobacco mosaic virus (TMV) infected tobacco leaves at 100 ug/ml; assay type: functional
Fusarium oxysporum = test: Fungicidal activity against Fusarium oxysporum at 50 ug/ml by growth inhibition method; assay type: functional; details: read-out: GI; method in brief: as §1
Tobacco mosaic virus [4] = test: In vitro antiviral activity against Tobacco mosaic virus (TMV) infected tobacco leaves at 200 ug/ml; assay type: functional
Tobacco mosaic virus [5] = test: In vivo antiviral activity against Tobacco mosaic virus (TMV) infected tobacco leaves assessed as protective effect at 500 ug/ml treated 12 hr before viral inoculation measured at 2-3 days after viral challenge; assay type: functional
Method in brief: (§2)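 Six-leaf tobacco; compound solution smeared over whole leaves, dried in greenhouse, then after 12 h TMV (5.88 10-2 μg/mL) rubbed onto upper three leaves, with solvent on lower three leaves as control. Local lesions counted 2-3 days post-inoculation, three repetitions. Inhibition (%) = (CK − A)/CK × 100 from mean lesion numbers.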

Nicotiana tabacum [6] = test: Induction of systemic acquired resistance activity in TMV infected-Nicotiana tabacum (tobacco) leaves at 50 ug/ml; assay type: functional
Method in brief: (§3)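 Tobacco/TMV system used for systemic acquired resistance induction. Inhibition ratio calculated from mean lesion numbers on inoculated leaves relative to corresponding control. Tiadinil and ribavirin run as controls.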

Tobacco mosaic virus [7] = test: In vivo antiviral activity against Tobacco mosaic virus (TMV) infected tobacco leaves assessed as inactivation effect at 500 ug/ml co-treated with virus for 30 min before inoculation onto leaves measured at 2-3 days after viral challenge; assay type: functional
Method in brief: (§4)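 TMV (5.88 10-2 μg/mL) mixed with equal volume of compound solution for 30 min, then rubbed onto upper three leaves of six-leaf tobacco; solvent on lower three leaves as control. Lesions counted 2-3 days later, three repetitions. Inhibition (%) = (CK − A)/CK × 100 from mean lesion counts.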

Nicotiana tabacum [8] = test: Phytotoxicity against Nicotiana tabacum (tobacco) plant; assay type: organism-based; details: in vivo
Nicotiana tabacum [9] = test: Induction of systemic acquired resistance activity in TMV infected-Nicotiana tabacum (tobacco) leaves at 100 ug/ml; assay type: functional; method in brief: as §3
Tobacco mosaic virus [10] = test: In vivo antiviral activity against Tobacco mosaic virus (TMV) infected tobacco leaves assessed as protective effect at 100 ug/ml treated 12 hr before viral inoculation measured at 2-3 days after viral challenge; assay type: functional; method in brief: as §2
Tobacco mosaic virus [11] = test: In vivo antiviral activity against Tobacco mosaic virus (TMV) infected tobacco leaves assessed as inactivation effect at 100 ug/ml co-treated with virus for 30 min before inoculation onto leaves measured at 2-3 days after viral challenge; assay type: functional; method in brief: as §4
Puccinia triticina = test: Fungicidal activity against Puccinia triticina at 50 ug/ml by growth inhibition method; assay type: functional; details: read-out: GI; method in brief: as §1
Rhizoctonia solani = test: Fungicidal activity against Rhizoctonia solani at 50 ug/ml by growth inhibition method; assay type: functional; details: read-out: GI; method in brief: as §1

| Structure (SMILES) | inhibition of growth at 50 µg/mL (Alternaria solani) [%] | inhibition at 500 µg/mL (Tobacco mosaic virus [1]) [%] | inhibition of growth at 50 µg/mL (Mycosphaerella arachidis) [%] | inhibition of growth at 50 µg/mL (Phytophthora infestans) [%] | inhibition of growth at 50 µg/mL (Thanatephorus cucumeris) [%] | inhibition of growth at 50 µg/mL (Botrytis cinerea) [%] | inhibition of growth at 50 µg/mL [2] [%] | inhibition of growth at 50 µg/mL (Cercospora beticola) [%] | inhibition of growth at 50 µg/mL (Fusarium graminearum) [%] | inhibition of growth at 50 µg/mL (Colletotrichum lagenaria) [%] | inhibition at 100 µg/mL (Tobacco mosaic virus [3]) [%] | inhibition of growth at 50 µg/mL (Fusarium oxysporum) [%] | inhibition at 200 µg/mL (Tobacco mosaic virus [4]) [%] | further results |
| --- | --- | --- | --- | --- | --- | --- | --- | --- | --- | --- | --- | --- | --- | --- |
| Cc1ccc(N(C(=O)c2nnsc2C)C(C(=O)NC(C)C)c2cccc(F)c2)cc1Cl (stereo unspecified) | 42 | 18 | 21 | 18 | 69 | 78 | 38 | 33 | 23 | 10 | 34 | 19 |  |  |
| Cc1ccc(N(C(=O)c2nnsc2C)C(C(=O)NC(C)C)c2ccccc2[N+](=O)[O-])cc1Cl (stereo unspecified) | 26 | 59 | 5 | 24 | 31 | 60 | 39 | 8 | 12 | 10 | 19 | 14 |  |  |
| Cc1ccc(N(C(=O)c2nnsc2C)C(C(=O)NC(C)C)c2ccc(C(F)(F)F)cc2)cc1Cl (stereo unspecified) | 35 | 34 | 25 | 0 | 56 | 70 | 11 | 17 | 67 | 7 |  | 12 | 32 |  |
| Cc1ccc(N(C(=O)c2nnsc2C)C(C(=O)NC(C)C)c2cccc(Cl)c2)cc1Cl (stereo unspecified) | 37 | 9 | 8 | 14 | 62 | 76 | 40 | 9 | 4 | 14 |  | 26 | 6 |  |
| NC(=O)c1ncn([C@@H]2O[C@H](CO)[C@@H](O)[C@H]2O)n1 [RIBAVIRIN] |  | 32 |  |  |  |  |  |  |  |  | 20 |  |  | Activity (Tobacco mosaic virus [5]): 59%; Activity (Nicotiana tabacum [6]): 31%; Activity (Tobacco mosaic virus [7]): 59%; Activity (Nicotiana tabacum [8]): Non-toxic; Activity (Nicotiana tabacum [9]): 28%; Activity (Tobacco mosaic virus [10]): 30%; Activity (Tobacco mosaic virus [11]): 46% |
| Cc1ccc(N(C(=O)c2nnsc2C)C(C(=O)NC(C)C)c2ccc([N+](=O)[O-])cc2)cc1Cl (stereo unspecified) | 39 | 19 | 17 | 21 | 60 | 79 | 33 | 9 | 4 | 4 |  | 23 | 14 |  |
| Cc1ccc(N(C(=O)c2nnsc2C)C(C(=O)NC(C)C)c2cccc(O)c2)cc1Cl (stereo unspecified) | 33 | 24 | 14 | 30 | 59 | 73 | 45 | 23 | 15 | 13 | 13 | 30 |  |  |
| Cc1ccc(C(C(=O)NC(C)C)N(C(=O)c2nnsc2C)c2ccc(C)c(Cl)c2)cc1 (stereo unspecified) | 34 | 21 | 33 | 0 | 60 | 79 | 37 | 9 | 0 | 11 |  | 19 | 11 |  |
| Cc1ccc(N(C(=O)c2nnsc2C)C(C(=O)NC(C)C)c2ccccc2O)cc1Cl (stereo unspecified) | 38 | 23 | 9 | 24 | 47 | 75 | 39 | 0 | 18 | 7 | 18 | 18 |  |  |
| Cc1ccc(N(C(=O)c2nnsc2C)C(C(=O)NC(C)C)c2cccc([N+](=O)[O-])c2)cc1Cl (stereo unspecified) | 33 | 34 | 9 | 26 | 52 | 78 | 45 | 46 | 33 | 10 | 28 | 12 |  |  |
| Cc1ccc(N(C(=O)c2nnsc2C)C(C(=O)NC(C)C)c2ccccc2F)cc1Cl (stereo unspecified) | 40 | 34 | 21 | 15 | 67 | 73 | 33 | 25 | 37 | 10 | 32 | 21 |  |  |
| Cc1cccc(C(C(=O)NC(C)C)N(C(=O)c2nnsc2C)c2ccc(C)c(F)c2)c1 (stereo unspecified) | 0 | 35 | 9 | 13 | 0 |  | 0 | 25 | 0 | 0 | 14 |  |  | inhibition of growth at 50 µg/mL (Puccinia triticina): 0%; inhibition of growth at 50 µg/mL (Rhizoctonia solani): 0% |
